UBC13 polyUb – human UBC13 polyubiquitination inhibition | UBC13 polyubiquitin chain formation, TR-FRET | inhibition, % at 20 µM | hit rate 0.47% among 330,000 | AID 485273; in the data active = inhibition above about 45%, passing the limit was not always enough; inconclusive = no clear call, values can overlap the other calls
MPTP block – permeability transition pore inhibition; inhibition, % at 10 µM; hit rate 1.4% among 360,000; isolated mouse mitochondria, Ca2+ swelling absorbance, 30 min;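 active = inhibition of 50% or more, scaled per plate between neutral and stimulator controls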
MIN6 prolif – MIN6 beta-cell proliferation induction; MIN6 cells proliferation, ATPlite luminescence, 48 h; cells starved in 0.2% serum; 100% = growth in 10% serum; proliferation, % at 10 µM; hit rate 0.29% among 330,000; AID 2380;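 active = compounds whose signal lies at least 3.5 SD above the mean of all wells on their plate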
iPSC survival up – enhancers of human iPSC single-cell survival. survival enhancement, % at 20 µM. hit rate 0.044% among 360,000. hiPSC single-cell survival, ATPlite luminescence; 100% = ROCK inhibitor wells, 0% = DMSO; in the data active = survival enhancement above about 18%;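 note: cells exposed to compounds for 16 hours before the ATP read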
Exocytosis inh – blocks lytic granule exocytosis | AID 651702 | hit rate 0.66% among 360,000 | inhibition, % at 10 µM | TALL-104 LAMP-1 surface exposure, flow cytometry; cells stimulated with thapsigargin and PMA;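 active = inhibition above about 55%, limit read from the data; inconclusive = no clear call, values can overlap the other calls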
Apaf-1 inh – inhibitors of human Apaf-1 apoptosome. O14727. reconstituted apoptosome caspase-3 activity, DEVD-Rh110 fluorescence. inhibition, % at 20 µM. hit rate 0.71% among 330,000; active = inhibition of at least 40% at 20 µM
Target sequence (O14727 whole entry, looked up): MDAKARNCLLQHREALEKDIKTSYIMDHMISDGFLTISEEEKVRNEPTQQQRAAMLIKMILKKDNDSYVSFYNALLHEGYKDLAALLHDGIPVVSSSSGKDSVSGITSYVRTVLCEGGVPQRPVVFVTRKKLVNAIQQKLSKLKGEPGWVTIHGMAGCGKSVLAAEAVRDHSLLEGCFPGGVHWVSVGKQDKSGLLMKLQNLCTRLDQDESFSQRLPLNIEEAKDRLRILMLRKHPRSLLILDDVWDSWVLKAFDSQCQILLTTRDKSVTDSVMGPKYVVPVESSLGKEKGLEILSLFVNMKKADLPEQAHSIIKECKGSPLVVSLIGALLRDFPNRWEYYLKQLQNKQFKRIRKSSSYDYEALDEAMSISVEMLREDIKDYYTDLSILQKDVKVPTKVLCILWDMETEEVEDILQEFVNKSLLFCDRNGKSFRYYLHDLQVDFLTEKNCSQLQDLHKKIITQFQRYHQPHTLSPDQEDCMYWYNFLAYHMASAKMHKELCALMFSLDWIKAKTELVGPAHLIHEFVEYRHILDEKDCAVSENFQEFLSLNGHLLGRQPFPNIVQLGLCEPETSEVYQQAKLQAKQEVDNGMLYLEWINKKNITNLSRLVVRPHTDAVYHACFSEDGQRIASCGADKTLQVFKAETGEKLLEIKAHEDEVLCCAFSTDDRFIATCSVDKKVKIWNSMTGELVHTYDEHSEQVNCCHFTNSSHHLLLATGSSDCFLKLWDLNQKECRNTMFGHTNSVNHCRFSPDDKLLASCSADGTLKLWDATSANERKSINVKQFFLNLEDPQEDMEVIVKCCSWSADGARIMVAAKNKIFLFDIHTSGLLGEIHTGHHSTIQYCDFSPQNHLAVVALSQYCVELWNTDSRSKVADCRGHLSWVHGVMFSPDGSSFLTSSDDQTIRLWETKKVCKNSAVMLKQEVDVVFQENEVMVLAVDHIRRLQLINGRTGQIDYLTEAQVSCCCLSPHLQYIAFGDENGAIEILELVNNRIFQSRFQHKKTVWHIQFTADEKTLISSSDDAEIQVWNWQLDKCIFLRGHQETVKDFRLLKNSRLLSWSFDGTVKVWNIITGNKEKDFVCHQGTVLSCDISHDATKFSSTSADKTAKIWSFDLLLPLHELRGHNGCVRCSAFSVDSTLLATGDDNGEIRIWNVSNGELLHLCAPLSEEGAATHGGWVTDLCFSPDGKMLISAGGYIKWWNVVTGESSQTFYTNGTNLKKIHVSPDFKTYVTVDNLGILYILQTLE
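Material: reconstituted apoptosome with Apaf-1, cytochrome c, caspase-9, procaspase-3, dATP; medium: pH 7.5 Hepes buffer with CHAPS, BSA, DTT; also added: cytochrome c and DEVD-Rh110 substrate; timing: 30 min plus 50 min, RT; signal: Rh110 fluorescence intensity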
Rh123 counter – membrane potential counter-screen of mitochondrial pore inhibitors. isolated mitochondria, Rhodamine 123 fluorescence. hit rate 78% among 5,000. AID 624504. shares compounds with MPTP block. inhibition, % at 10 µM; in the data active = inhibition above about 22%
MPTP swell DR – dose response confirmation of mitochondrial permeability transition pore inhibitors. shares compounds with MPTP block. isolated mitochondria swelling, absorbance. IC50, µM. hit rate 58% among 780. AID 651561; in the data active = IC50 below about 20 µM
MPTP counter DR – MPTP inhibitor counter-screen activity, dose response | AID 651564 | isolated mitochondria counterscreen, fluorescence read-out | shares compounds with MPTP block | IC50, µM | hit rate 49% among 780; in the data active = IC50 below about 80 µM
Of the large screens only hits and unclear results are named; the others gave an inactive call (follow-up assays come after a bar, where shown). Compounds with a hit are over-represented: about 3% of the library has one in this group of screens.

CCN(CC)S(=O)(=O)c1cccc(NC(=O)CNc2cccc(S(=O)(=O)N3CCCC3)c2)c1	MPTP block 89.9 | Rh123 counter 101.1
CCN(CC)C(=O)[C@H]1C[C@H](CC(=O)NC/C=C(\C)CCC=C(C)C)C(=O)N2CCc3c([nH]c4ccc(Cl)cc34)[C@]12C	none (no result: UBC13 polyUb, MIN6 prolif)
CC(Cc1cccs1)NC(=O)Nc1ccc([N+](=O)[O-])cc1 (stereo not drawn)	MPTP block 86.2 | Rh123 counter 91.5
CCN1CCN(c2ncc(C(=O)Nc3c(F)cc(F)cc3Br)c3ccccc23)CC1	MPTP block 70 | Rh123 counter inactive | MPTP swell DR 7.9 | MPTP counter DR inactive
CC(C)(C)C1=CC(=Nc2ccccc2N)C=C(C(C)(C)C)C1=O	none
CC(=O)c1cccc(S(=O)(=O)N2CCC(C(=O)Oc3ccc(-c4nnco4)cc3)CC2)c1	none
CCCOc1cc(N(CC)CC)ccc1/C=C(/C#N)c1nc2ccc(C)cc2[nH]1	MPTP block 78 | Rh123 counter 57
C#CCOCCOCCOCCNc1nc(N2CCN(C(=O)Cn3cc(CC(C)O)nn3)CC2)nc(N2CCN(C(=O)[C@H](CCCCN)n3cc(CC(C)O)nn3)CC2)n1 (stereo partly drawn)	none (no result: UBC13 polyUb, MIN6 prolif, Apaf-1 inh)
Cc1nn(C(C)(C)C)c(C)c1/C=N/OC(=O)Nc1ccc(Cl)cc1	MPTP block 79.3 | Rh123 counter 89.2
COC(=O)c1c(C(=O)OC)c2c(-c3ccccc3)cc3cccc1n32	none (no result: UBC13 polyUb, MIN6 prolif, Apaf-1 inh)
CSc1nsc(/C=C/Nc2ccc(F)cc2)c1C#N	MPTP block 60 | Rh123 counter 31
CS(=O)(=O)c1ccc(Nc2nc(C(N)c3ccccc3Cl)cs2)cc1 (stereo not drawn)	none (no result: UBC13 polyUb, MIN6 prolif, Apaf-1 inh)
Oc1ccccc1-c1nc(NCc2ccco2)c2ccccc2n1	none
CC1CCCC(NC(=S)Nc2ccc(SC(F)F)cc2)C1C (stereo not drawn)	MPTP block 103 | Rh123 counter 97
CC(=O)c1c(C)[nH]c(C(=O)CSc2ncnc3sc(-c4ccccc4)cc23)c1C	MPTP block 96 | Rh123 counter 39
CC(=O)c1cccc(NC(=O)C(C)OC(=O)c2cccc(S(=O)(=O)N3CCN(C)CC3)c2)c1 (stereo not drawn)	none
CC(C)(C)C(=O)NC(NC(=S)Nc1sc2c(c1C#N)CCCC2)C(Cl)(Cl)Cl (stereo not drawn)	MPTP block 94.3 | Rh123 counter 53.2
O=C(Nc1ccccc1)Nc1ccccc1NS(=O)(=O)c1cccs1	MPTP block 61 | Rh123 counter 65
COc1cccc(NC(=O)COC(=O)c2c(C)nn(-c3ccccc3)c2C)c1	none
CC1CCN(S(=O)(=O)c2ccc3c(c2)N(CC(=O)NCCCN2CC(C)CC(C)C2)C(=O)CS3)CC1 (stereo not drawn)	none
CCCCOc1ccccc1NC(=O)C=C(C)C	none
O=NN(CCc1ccncc1)c1ccc(OCc2ccccc2)cc1	MPTP block 93 | Rh123 counter 89
O=C(Nc1nc2c(F)cccc2s1)C1CC1	none
Clc1ccc2c(NCc3ccccc3)ccnc2c1	MPTP block 88.2 | Rh123 counter 82.8
COc1cc(C2SCC(=O)N2Cc2ccccc2)ccc1O (stereo not drawn)	none
O=C(Nc1ccc(C(=O)O)cc1)Nc1cccc([N+](=O)[O-])c1	MPTP block 81 | Rh123 counter 76
O=C(Nc1cccc([N+](=O)[O-])c1)C(=O)N1CCCCC1	none
CCOC(=O)/C(C(=O)Nc1ccc(Br)cc1)=C1/NC(C)(C)Cc2ccccc21	MPTP block 101 | Rh123 counter 89
Cc1cc(NC(=O)CSc2nc(-c3cccs3)cc(C(F)(F)F)n2)no1	none
CC(=O)c1cccc(NS(=O)(=O)c2ccc(-c3cnc(C4CC4)o3)cc2)c1	MPTP block 93.8 | Rh123 counter 94.0
O=S(=O)(c1ccc(-c2csc(Nc3ccc(Br)cc3)n2)cc1)N1CCCC1	MPTP block 59.5 | Rh123 counter 56.2
O=C(NCc1cccc(Cl)c1)N1CCN(S(=O)(=O)c2ccccc2F)CC1	none
O=C(CNc1cccc(C(F)(F)F)c1)Nc1cccc(S(=O)(=O)N2CCCC2)c1	none
CC1=NN(c2ccccc2)C(=O)/C1=C\c1ccc(Oc2ccc([N+](=O)[O-])cc2[N+](=O)[O-])cc1	MPTP block 79.5, Apaf-1 inh 91.9 | Rh123 counter 69.8
CCCCCCc1cc2cc(C(=O)Nc3cccc(OC)c3)c(=O)oc2cc1O	MPTP block 56.3 | Rh123 counter 20.6
O=C(NNC(=S)Nc1ccc(Cl)cc1Cl)c1ccncc1	MPTP block 63.3 | Rh123 counter inactive | MPTP swell DR inactive | MPTP counter DR 42.4
N#Cc1ccc2[nH]cc(CCO)c2c1	none
COc1ccc(CCC(=O)OCC(=O)Nc2ccccc2)cc1	none
CC(=O)NC(=S)Nc1cccc([N+](=O)[O-])c1	none
CCCCCCCCCCCC1N=C(N)NC(CCCO)=C1C(=O)OC (stereo not drawn)	MPTP block 79.1 (no result: UBC13 polyUb, MIN6 prolif, Apaf-1 inh) | Rh123 counter inactive
FC(F)(F)c1cnc(NNC(=S)Nc2ccccc2Cl)c(Cl)c1	MPTP block 54.6 | Rh123 counter 89.1
C=CC1CN2CCC1CC2C(O)c1ccnc2ccc(OC)cc12 (stereo not drawn)	none (no result: UBC13 polyUb, MPTP block, MIN6 prolif, Apaf-1 inh)
Cc1nc(N)nc(N)c1Oc1ccc(Cl)cc1	none (no result: UBC13 polyUb, MIN6 prolif, Apaf-1 inh)
O=C(Nc1cccc(S(=O)(=O)N2CCCCCC2)c1)c1ccc(Cl)nc1	none
CC(C)NCC(O)Cn1c2c(c3ccccc31)CCc1c-2cnn1-c1ccccc1 (stereo not drawn)	MPTP block 86.6 | Rh123 counter inactive
FC(F)Sc1ccc(NC(=S)NC2CCCC2)cc1	MPTP block 95 | Rh123 counter 94
O=C(Nc1cccc(Cl)c1)c1cc(S(=O)(=O)NCCc2ccc(Cl)cc2)ccc1F	MPTP block 70 | Rh123 counter 71
CCOc1ncccc1C(=O)Nc1cc(S(=O)(=O)N2CCOCC2)ccc1OCC(F)(F)F	UBC13 polyUb inconclusive
CC(C)[C@H](NC(=O)c1ccc(F)cc1)C(=O)N(C)Cc1cccs1	none
O=C(Nc1cccc(Br)c1)Oc1cccc2cccnc12	MPTP block 75 (no result: UBC13 polyUb, MIN6 prolif, Apaf-1 inh) | Rh123 counter 102
CCOC(=O)C1CCN(CC(O)COCc2ccc3c(c2)OCO3)CC1 (stereo not drawn)	none
CC(=O)Nc1cccc(-c2ccnc3c2CC(C)(C(=O)NCc2ccncc2)O3)c1 (stereo not drawn)	none (no result: UBC13 polyUb, MIN6 prolif, Apaf-1 inh)
Clc1ccc(NC2(c3nnnn3C3CCCCC3)CCCCC2)cc1	MPTP block 91 | Rh123 counter 91
O=[N+]([O-])c1ncccc1Oc1nc(-c2cccnc2)nc2ccccc12	none
Cc1cccc(NC(=O)Nc2ccc3c(c2)CCC3)c1	MPTP block 80 | Rh123 counter 77
